Data taken from ChEMBL document CHEMBL4196130, “3-(2-Carboxyethyl)indole-2-carboxylic Acid Derivatives: Structural Requirements and Properties of Potent Agonists of the Orphan G Protein-Coupled Receptor GPR17” (J Med Chem, 2018).
Active and inactive are the calls of the source. The calls are words filed in the database; no cut-off is given here.

Tests used:
[1] = molecular target: T1, Uracil nucleotide/cysteinyl leukotriene receptor (Homo sapiens, UniProt Q13304); assay: Agonist activity at human GPR17 expressed in human 1321N1 cells assessed as induction of calcium mobilization at >30 uM after 1 hr by Oregon Green BAPTA-1/AM dye-based fluorescence assay relative to control; type: functional, cell-based
T1 sequence (Q13304 whole entry): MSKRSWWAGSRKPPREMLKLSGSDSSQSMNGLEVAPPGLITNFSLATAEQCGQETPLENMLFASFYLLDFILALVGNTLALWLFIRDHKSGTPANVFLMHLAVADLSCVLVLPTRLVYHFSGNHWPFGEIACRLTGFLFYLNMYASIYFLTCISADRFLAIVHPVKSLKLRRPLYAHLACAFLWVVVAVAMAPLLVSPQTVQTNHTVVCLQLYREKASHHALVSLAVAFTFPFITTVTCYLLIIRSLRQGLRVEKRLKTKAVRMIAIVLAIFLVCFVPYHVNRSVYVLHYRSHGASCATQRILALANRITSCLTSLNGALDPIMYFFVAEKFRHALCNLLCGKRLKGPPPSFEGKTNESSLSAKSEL

[2] = molecular target: T1, Uracil nucleotide/cysteinyl leukotriene receptor; assay: Agonist activity at human GPR17 expressed in human 1321N1 cells assessed as induction of calcium mobilization after 1 hr by Oregon Green BAPTA-1/AM dye-based fluorescence assay; type: functional, cell-based
Outline: (§1)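 Stably transfected 1321N1 astrocytoma cells were trypsin/EDTA-harvested, held 45 min at 37°C, then loaded 1 h at 25°C in KRH buffer pH 7.4 with 3 µM Oregon Green BAPTA-1/AM and 1% Pluronic F127, washed, and plated at ~16,000 cells/well. Fluorescence was read at 520 nm for 30 s after compound injection. Efficacy was expressed relative to the maximum given by 10 µM MDL 29,951. EC50 came from concentration-response curves, run for compounds exceeding 50% stimulation at 10 µM. At least three independent experiments, each in duplicate.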

[3] = molecular target: T1, Uracil nucleotide/cysteinyl leukotriene receptor; assay: Agonist activity at human GPR17 expressed in human 1321N1 cells assessed as induction of calcium mobilization after 1 hr by Oregon Green BAPTA-1/AM dye-based fluorescence assay relative to MDL 29,951; type: functional, cell-based; outline: as §1
[4] = molecular target: T1, Uracil nucleotide/cysteinyl leukotriene receptor; assay: Antagonist activity at human GPR17 expressed in human 1321N1 cells assessed as inhibition of MDL 29,951-induced calcium mobilization at 30 uM after 1 hr by Oregon Green BAPTA-1/AM dye-based fluorescence assay relative to control
[5] = molecular target: T1, Uracil nucleotide/cysteinyl leukotriene receptor; assay: Antagonist activity at human GPR17 expressed in human 1321N1 cells assessed as inhibition of MDL 29,951-induced calcium mobilization after 1 hr by Oregon Green BAPTA-1/AM dye-based fluorescence assay; type: functional, cell-based
Outline: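 Oregon Green BAPTA-1/AM calcium assay in hGPR17-1321N1 cells (1 h dye loading at 25°C in KRH buffer pH 7.4). Full inhibition curves were run for potent antagonists. Fluorescence was read at 520 nm.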

[6] = molecular target: T1, Uracil nucleotide/cysteinyl leukotriene receptor; assay: Agonist activity at human GPR17 expressed in human 1321N1 cells assessed as induction of calcium mobilization at >100 uM after 1 hr by Oregon Green BAPTA-1/AM dye-based fluorescence assay relative to control; type: functional, cell-based
[7] = molecular target: P2Y purinoceptor 2 (Homo sapiens, UniProt P41231); assay: Agonist activity at human P2Y2 receptor transfected in human 1321N1 cells assessed as induction of calcium mobilization after 30 mins in presence of UTP by fluo-4 dye based assay; type: functional, cell-based
P2Y purinoceptor 2, sequence (P41231 whole entry): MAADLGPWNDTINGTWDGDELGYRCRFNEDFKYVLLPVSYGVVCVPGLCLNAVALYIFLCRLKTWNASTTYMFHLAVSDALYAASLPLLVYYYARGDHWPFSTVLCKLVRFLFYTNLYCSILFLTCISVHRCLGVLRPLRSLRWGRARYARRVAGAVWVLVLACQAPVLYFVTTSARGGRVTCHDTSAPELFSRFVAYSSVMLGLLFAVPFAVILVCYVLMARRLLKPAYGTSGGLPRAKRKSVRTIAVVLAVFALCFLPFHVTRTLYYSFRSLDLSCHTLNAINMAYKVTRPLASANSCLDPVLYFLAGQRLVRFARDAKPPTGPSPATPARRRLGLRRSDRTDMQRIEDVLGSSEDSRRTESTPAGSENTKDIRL
Outline: (§2)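 Calcium mobilization was measured in 1321N1 astrocytoma cells stably transfected with human P2Y1, P2Y2, P2Y4 or P2Y6 receptors, read on a Flexstation III microplate reader.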

[8] = molecular target: P2Y purinoceptor 1 (Homo sapiens) (UniProt P47900); assay: Agonist activity at human P2Y1 receptor transfected in human 1321N1 cells assessed as induction of calcium mobilization after 30 mins in presence of ADP by fluo-4 dye based assay; type: functional, cell-based; outline: as §2
P2Y purinoceptor 1 (Homo sapiens), sequence (P47900 whole entry): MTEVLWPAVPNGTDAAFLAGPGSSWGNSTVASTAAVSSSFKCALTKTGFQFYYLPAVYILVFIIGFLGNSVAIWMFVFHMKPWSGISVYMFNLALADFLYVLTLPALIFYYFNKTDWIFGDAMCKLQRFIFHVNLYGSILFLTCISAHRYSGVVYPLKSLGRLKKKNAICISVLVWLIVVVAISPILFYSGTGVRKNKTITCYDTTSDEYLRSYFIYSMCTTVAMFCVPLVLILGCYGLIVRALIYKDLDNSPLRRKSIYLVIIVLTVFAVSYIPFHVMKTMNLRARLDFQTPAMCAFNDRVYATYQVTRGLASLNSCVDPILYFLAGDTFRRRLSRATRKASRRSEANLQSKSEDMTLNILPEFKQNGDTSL

[9] = molecular target: P2Y purinoceptor 4 (Homo sapiens) (UniProt P51582); assay: Agonist activity at human P2Y4 receptor transfected in human 1321N1 cells assessed as induction of calcium mobilization after 30 mins in presence of UTP by fluo-4 dye based assay; type: functional, cell-based; outline: as §2
P2Y purinoceptor 4 (Homo sapiens), sequence (P51582 whole entry): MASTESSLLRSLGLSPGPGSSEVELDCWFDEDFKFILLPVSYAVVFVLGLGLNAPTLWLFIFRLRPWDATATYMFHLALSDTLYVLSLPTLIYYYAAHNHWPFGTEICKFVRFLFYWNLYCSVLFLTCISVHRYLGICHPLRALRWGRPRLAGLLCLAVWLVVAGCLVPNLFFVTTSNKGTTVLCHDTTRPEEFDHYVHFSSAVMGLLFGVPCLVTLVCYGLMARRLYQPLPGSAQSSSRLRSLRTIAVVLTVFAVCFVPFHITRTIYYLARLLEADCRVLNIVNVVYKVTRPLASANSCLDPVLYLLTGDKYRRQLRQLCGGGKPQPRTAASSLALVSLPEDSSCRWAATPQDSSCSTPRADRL

[10] = molecular target: P2Y purinoceptor 6 (Homo sapiens) (UniProt Q15077); assay: Agonist activity at human P2Y6 receptor transfected in human 1321N1 cells assessed as induction of calcium mobilization after 30 mins in presence of UDP by fluo-4 dye based assay; type: functional, cell-based; outline: as §2
P2Y purinoceptor 6 (Homo sapiens), sequence (Q15077 whole entry): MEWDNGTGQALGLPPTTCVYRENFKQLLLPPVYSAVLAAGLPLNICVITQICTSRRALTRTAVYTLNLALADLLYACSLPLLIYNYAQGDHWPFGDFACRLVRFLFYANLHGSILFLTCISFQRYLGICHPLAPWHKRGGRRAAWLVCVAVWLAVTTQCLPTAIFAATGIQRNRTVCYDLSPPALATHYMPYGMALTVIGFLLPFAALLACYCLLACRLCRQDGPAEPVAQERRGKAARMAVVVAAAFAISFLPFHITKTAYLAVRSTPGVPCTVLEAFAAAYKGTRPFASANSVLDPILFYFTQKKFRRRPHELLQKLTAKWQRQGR

[11] = molecular target: T2, P2Y purinoceptor 14 (Homo sapiens) (UniProt Q15391); assay: Agonist activity at human P2Y14 receptor transfected in CHO cells assessed as induction of beta-arrestin translocation; type: functional, cell-based
T2 sequence (whole entry): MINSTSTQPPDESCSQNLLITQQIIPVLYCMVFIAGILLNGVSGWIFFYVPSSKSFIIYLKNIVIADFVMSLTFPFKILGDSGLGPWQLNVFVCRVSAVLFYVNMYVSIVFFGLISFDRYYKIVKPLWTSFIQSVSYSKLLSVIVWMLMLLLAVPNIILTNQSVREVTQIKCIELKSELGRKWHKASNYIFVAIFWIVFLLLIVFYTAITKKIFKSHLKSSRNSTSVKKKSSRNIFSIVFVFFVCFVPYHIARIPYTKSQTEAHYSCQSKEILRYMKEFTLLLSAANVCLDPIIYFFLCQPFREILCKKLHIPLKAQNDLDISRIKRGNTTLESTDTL
Outline: (§3)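 β-Arrestin translocation assays were run in CHO cells stably transfected with human P2Y12 or P2Y14 receptors.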

[12] = molecular target: P2Y purinoceptor 12 (Homo sapiens) (UniProt Q9H244); assay: Agonist activity at human P2Y12 receptor transfected in CHO cells assessed as induction of beta-arrestin translocation; type: functional, cell-based; outline: as §3
P2Y purinoceptor 12 (Homo sapiens), sequence (Q9H244 whole entry): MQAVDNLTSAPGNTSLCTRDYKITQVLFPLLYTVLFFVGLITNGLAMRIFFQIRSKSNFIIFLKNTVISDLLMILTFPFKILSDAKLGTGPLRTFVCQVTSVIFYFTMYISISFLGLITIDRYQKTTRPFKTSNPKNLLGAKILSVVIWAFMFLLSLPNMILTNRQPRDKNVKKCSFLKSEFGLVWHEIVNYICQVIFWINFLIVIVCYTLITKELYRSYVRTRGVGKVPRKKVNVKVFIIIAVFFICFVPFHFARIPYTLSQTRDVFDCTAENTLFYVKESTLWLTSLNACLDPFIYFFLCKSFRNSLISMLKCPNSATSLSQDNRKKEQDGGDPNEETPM

Compound | Activity [1] [%] | EC50 [2] [µM] | Emax [3] [%] | also measured
CC(C)c1ccc2[nH]c(C(=O)O)c(CCC(=O)O)c2c1 | 6 | > 30 |  | 
O=C(O)CCc1c(C(=O)O)[nH]c2c1ccc1ccccc12 | 0 | > 30 |  | 
O=C(O)CCc1c(C(=O)O)[nH]c2cc(-c3cccs3)ccc12 |  | 9.55 | 87 | 
CCCCCCCCOc1cc(Cl)c2c(CCC(=O)O)c(C(=O)O)[nH]c2c1 |  | 0.117 | 77 | 
O=C(O)Cc1c[nH]c2ccc(O)cc12 | 1 |  |  | inhibition [4]: 7%; IC50 [5]: > 30 µM
O=C(O)CCc1c(C(=O)O)[nH]c2ccc(F)cc12 | 9 | > 30 |  | 
CN(C)CCc1c[nH]c2ccc(Cn3cncn3)cc12 [RIZATRIPTAN] | 0 |  |  | inhibition [4]: 27%; IC50 [5]: > 30 µM
O=C(O)CCc1c(C(=O)O)[nH]c2c(F)c(-c3ccco3)ccc12 |  | 14.4 | 57 | 
O=C(O)CCc1c(C(=O)O)[nH]c2cc(-c3ccccc3)ccc12 |  |  | 83 | 
O=C(O)CCc1c(C(=O)O)n(CCC(=O)O)c2cc(Cl)cc(Cl)c12 |  | 5.44 |  | 
O=C(O)CCc1c(C(=O)O)[nH]c2cc(F)ccc12 |  | ≥ 10 |  | 
O=C(O)CCc1c(C(=O)O)[nH]c2cc(-c3ccco3)ccc12 |  | 4.13 | 74 | 
CCCCCOc1cc(Cl)cc2[nH]c(C(=O)O)c(CCC(=O)O)c12 |  | ≥ 10 |  | 
COc1cccc2[nH]c(C(=O)O)c(CCC(=O)O)c12 |  | > 100 |  | Activity [6]: 4%
N[C@@H](Cc1c[nH]c2ccccc12)C(=O)O [TRYPTOPHAN] | 0 |  |  | inhibition [4]: 1%; IC50 [5]: > 30 µM
O=C(O)CCc1c[nH]c2cc(Cl)cc(Cl)c12 |  | 1.68 | 41 | 
O=C(O)CCc1c(C(=O)O)[nH]c2cccc(-c3ccccc3)c12 |  | > 100 |  | Activity [6]: 3%
O=C(O)CCc1c(C(=O)O)[nH]c2cc(-c3ccccc3)cc(-c3ccccc3)c12 |  | 4.09 | 84 | 
O=C(O)CCc1c(C(=O)O)[nH]c2cc(Oc3ccccc3)ccc12 |  | 0.27 | 100 | 
O=C(O)/C=C/c1c(C(=O)O)[nH]c2cc(Cl)cc(Cl)c12 | 22 | > 30 |  | 
COc1ccc2[nH]c(C(=O)O)c(CCC(=O)O)c2c1 | 5 | > 30 |  | 
O=C(O)CCc1c(C(=O)O)[nH]c2c(F)c(-c3ccc(F)cc3)ccc12 |  | > 100 |  | 
O=C(O)CCc1c(C(=O)O)[nH]c2cc(-c3ccc(F)cc3)ccc12 |  | 4.02 | 48 | 
O=C(O)CCc1c(C(=O)O)[nH]c2ccccc12 | 8 | > 30 |  | 
O=C(O)CCc1c(C(=O)O)[nH]c2cc(Cc3ccccc3)ccc12 |  | 4.98 | 80 | 
O=C(O)CCc1c(C(=O)O)[nH]c2c(F)c(-c3cccs3)ccc12 |  | > 100 |  | Activity [6]: 21%
COc1ccc2c(CCC(=O)O)c(C(=O)O)[nH]c2c1 |  | > 100 |  | Activity [6]: 35%; IC50 [5]: 8.4 µM
O=C(O)CCc1c(C(=O)O)[nH]c2c(F)c(-c3ccccc3)ccc12 |  | 3.01 | 65 | 
O=C(O)CCc1c(C(=O)O)[nH]c2cc(Cl)cc(-c3ccc(F)cc3)c12 |  | 3.68 | 101 | 
COc1ccc2c(c1)c(CC(=O)O)c(C)n2C(=O)c1ccc(Cl)cc1 [INDOMETHACIN] | 0 |  |  | IC50 [5]: 28.8 µM

Further lines, with some results ahead:

Activity [1] [%] | EC50 [2] [µM] | Emax [3] [%] | Compound | also measured
1 | > 30 |  | O=C(O)CCc1c(C(=O)O)[nH]c2c(Cl)ccc(Cl)c12 | 
16 | > 30 |  | Cn1c(C(=O)O)c(CCC(=O)O)c2c(Cl)cc(Cl)cc21 | 
 | 4.83 | 98 | O=C(O)CCc1c(C(=O)O)[nH]c2c(F)c(Br)ccc12 | 
 | 0.103 | 98 | CCCCCOc1cc(Cl)c2c(CCC(=O)O)c(C(=O)O)[nH]c2c1 | 
1 | > 30 |  | O=C(O)CCCc1c(C(=O)O)[nH]c2cc(Cl)cc(Cl)c12 | 
 |  | 72 | O=C(O)CCc1c(C(=O)O)[nH]c2cc(F)cc(F)c12 | 
16 | > 30 |  | O=C(O)CCc1c(C(=O)O)[nH]c2c(Cl)cc(Cl)c(Cl)c12 | 
 |  | 84 | O=C(O)CCc1c(C(=O)O)[nH]c2cc(Cl)ccc12 | 
 | 0.423 | 92 | O=C(O)CCc1c(C(=O)O)[nH]c2cc(-c3ccc(F)cc3)cc(Cl)c12 | 
 | 0.0321 | 122 | O=C(O)CCc1c(C(=O)O)[nH]c2cc(I)cc(F)c12 | Activity [7]: inactive; Activity [8]: inactive; Activity [9]: inactive; Activity [10]: inactive; Activity [11]: inactive; Activity [12]: inactive
11 | > 30 |  | O=C(O)CCc1c(C(=O)O)[nH]c2cc(Cl)c(Cl)cc12 | 
 | > 100 |  | O=C(O)CCc1c(C(=O)O)[nH]c2c(Cl)c(Cl)ccc12 | Activity [6]: 5%
 | 7.9 | 87 | O=C(O)CCc1c(C(=O)O)[nH]c2c(F)c(Cl)ccc12 | 
 | 1.47 | 92 | O=C(O)CCc1c(C(=O)O)[nH]c2cc(F)cc(I)c12 | 
 | 0.624 | 100 | O=C(O)CCc1c(C(=O)O)[nH]c2cc(F)cc(Br)c12 | 
 | 15.1 | 76 | Cc1cc(C)c2c(CCC(=O)O)c(C(=O)O)[nH]c2c1 | 
 | 0.0279 | 102 | O=C(O)CCc1c(C(=O)O)[nH]c2cc(Br)cc(F)c12 | Activity [7]: inactive; Activity [8]: inactive; Activity [9]: inactive; Activity [10]: inactive; Activity [11]: inactive; Activity [12]: inactive
